These results are taken from ChEMBL document CHEMBL1138567, “Regioselective synthesis and antimicrobial screening of novel ketocarbazolodispiropyrrolidine derivatives” (2009).

Type in all cases: functional
Holding throughout (settings): read-out: IZ

For experiment [1], the system named is Staphylococcus aureus. The experiment in a line: Antimicrobial activity against Staphylococcus aureus at 75 ug/ml after 24 hrs by agar diffusion method. The gist of the method: (§1)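 Agar well diffusion: petri plates (9 cm) with about 9 ml nutrient agar, seeded with the test organism. Wells cut with a cork borer and loaded with test compound at 25, 50, 75 or 100 per ml; tetracycline as control. Incubated 37 °C for 24 h; average inhibition-zone diameter around wells measured (mm).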
(In agar diffusion tests the substance spreads into inoculated agar from a disc or well.)

In experiment [2] the test system is Proteus vulgaris. The experiment in a line: Antimicrobial activity against Proteus vulgaris at 100 ug/ml after 24 hrs by agar diffusion method. The gist of the method:
as §1

Experiment [3] deals with Staphylococcus aureus. Nature of the experiment: Antimicrobial activity against Staphylococcus aureus at 50 ug/ml after 24 hrs by agar diffusion method. The gist of the method:
as §1

Experiment [4] relates to Salmonella enterica subsp. enterica serovar Typhi str. CT18. Nature of the experiment: Antimicrobial activity against Salmonella typhi at 50 ug/ml after 24 hrs by agar diffusion method. The gist of the method: (§2)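 Agar well diffusion: about 9 ml nutrient agar in 9 cm Petri plates, seeded with the test organism. Wells cut with a cork borer and loaded with test compound at 25–100 per ml; tetracycline as control. Plates incubated 24 h at 37 °C. Read-out is the average diameter of the inhibition zone around each well, in mm.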

For experiment [5] the test system is unchanged. Nature of the experiment: Antimicrobial activity against Salmonella typhi at 100 ug/ml after 24 hrs by agar diffusion method. The gist of the method: as §2
Experiment [6] relates to Proteus mirabilis. Nature of the experiment: Antimicrobial activity against Proteus mirabilis at 25 ug/ml after 24 hrs by agar diffusion method. The method in brief:
as §1

For experiment [7], the system named is Staphylococcus aureus. Nature of the experiment: Antimicrobial activity against Staphylococcus aureus at 25 ug/ml after 24 hrs by agar diffusion method. The method in brief: as §1
The subject of experiment [8] is Proteus vulgaris. The experiment in a line: Antimicrobial activity against Proteus vulgaris at 50 ug/ml after 24 hrs by agar diffusion method. The gist of the method: as §1
In experiment [9] the test system is Staphylococcus aureus. Nature of the experiment: Antimicrobial activity against Staphylococcus aureus at 100 ug/ml after 24 hrs by agar diffusion method. The gist of the method:
as §1

In experiment [10] the test system is Proteus vulgaris. Nature of the experiment: Antimicrobial activity against Proteus vulgaris at 25 ug/ml after 24 hrs by agar diffusion method. The method in brief:
as §1

Experiment [11] has as its system Salmonella enterica subsp. enterica serovar Typhi str. CT18. The experiment in a line: Antimicrobial activity against Salmonella typhi at 25 ug/ml after 24 hrs by agar diffusion method. The method in brief:
as §2

Experiment [12] relates to Proteus vulgaris. The experiment in a line: Antimicrobial activity against Proteus vulgaris at 75 ug/ml after 24 hrs by agar diffusion method. The method in brief:
as §1

In experiment [13] the test system is Proteus mirabilis. Nature of the experiment: Antimicrobial activity against Proteus mirabilis at 100 ug/ml after 24 hrs by agar diffusion method. The method in brief:
as §1

Experiment [14] deals with Salmonella enterica subsp. enterica serovar Typhi str. CT18. Nature of the experiment: Antimicrobial activity against Salmonella typhi at 75 ug/ml after 24 hrs by agar diffusion method. The method in brief:
as §2

Experiment [15] relates to Proteus mirabilis. The experiment in a line: Antimicrobial activity against Proteus mirabilis at 50 ug/ml after 24 hrs by agar diffusion method. The gist of the method:
as §1

The test system of experiment [16] is Proteus mirabilis. The experiment in a line: Antimicrobial activity against Proteus mirabilis at 75 ug/ml after 24 hrs by agar diffusion method. The method in brief: as §1

Turning to `CN1C[C@@H](c2ccc(Cl)cc2)[C@@]2(CCc3c([nH]c4ccccc34)C2=O)[C@]12C(=O)Nc1ccccc12`, the zone of inhibition at 75 µg/mL in experiment [1] was 18 mm; in [12], 24 mm; in [14], 17 mm; in [16], 18 mm. Further, the zone of inhibition at 100 µg/mL amounted to 26 mm in experiment [2], 18 mm in [5], 21 mm in experiment [9] and 22 mm in [13]. Also, the zone of inhibition at 50 µg/mL turned out to be 14 mm in [3], 15 mm in experiment [4], 18 mm in experiment [8] and 15 mm in [15]. Also, the zone of inhibition at 25 µg/mL in experiment [6] was determined as 13 mm; in experiment [7], 9 mm; in experiment [10], 9 mm; in [11] it was 11 mm.
As for `CN1C[C@@H](c2ccc(Br)cc2)[C@@]2(CCc3c([nH]c4ccccc34)C2=O)[C@]12C(=O)c1cccc3cccc2c13`, the zone of inhibition at 75 µg/mL in experiment [1] was 18 mm; in experiment [12], 20 mm; in experiment [14], 21 mm; in experiment [16], 18 mm. For the same compound, the zone of inhibition at 100 µg/mL in experiment [2] came to 22 mm; in [5] it was 30 mm; in experiment [9], 22 mm; in [13], 22 mm. Further, the zone of inhibition at 50 µg/mL in experiment [3] is 14 mm; in experiment [4], 14 mm; in [8] it was 16 mm; in experiment [15], 15 mm. The zone of inhibition at 25 µg/mL was 13 mm in [6], 11 mm in experiment [7], 12 mm in experiment [10] and 9 mm in experiment [11].
As to `COc1ccc([C@@H]2CN(C)[C@@]3(C(=O)c4cccc5cccc3c45)[C@]23CCc2c([nH]c4ccccc24)C3=O)cc1`, the zone of inhibition at 75 µg/mL in [1] is 21 mm; in experiment [12], 13 mm; in experiment [14] it was 18 mm; in experiment [16] it was 20 mm. In addition, the zone of inhibition at 100 µg/mL in experiment [2] came to 17 mm; in [5], 26 mm; in [9] it was 30 mm; in experiment [13] it was 22 mm. Also, the zone of inhibition at 50 µg/mL stood at 16 mm in experiment [3], 15 mm in experiment [4], 12 mm in experiment [8] and 16 mm in experiment [15]. In addition, the zone of inhibition at 25 µg/mL was determined as 14 mm in experiment [6], 9 mm in experiment [7], 9 mm in experiment [10] and 13 mm in experiment [11].
Regarding `CN(C)[C@@H]1C(O)=C(C(N)=O)C(=O)[C@@]2(O)C(O)=C3C(=O)c4c(O)cccc4[C@@](C)(O)[C@H]3C[C@@H]12` [TETRACYCLINE], the zone of inhibition at 75 µg/mL in experiment [1], in experiment [12], in experiment [14] and in experiment [16] was 28 mm in each case. In addition, the zone of inhibition at 100 µg/mL in experiment [2], in [5], in [9] and in [13] was greater than 40 mm in each case. Besides, the zone of inhibition at 50 µg/mL in [3] stood at 24 mm; in experiment [4] it was 22 mm; in experiment [8] it was 24 mm; in experiment [15], 24 mm. Further, the zone of inhibition at 25 µg/mL in experiment [6] was 18 mm; in [7], 22 mm; in experiment [10] it was 18 mm; in experiment [11], 18 mm.
Consider `CN1C[C@@H](c2ccc([N+](=O)[O-])cc2)[C@@]2(CCc3c([nH]c4ccccc34)C2=O)[C@]12C(=O)c1cccc3cccc2c13`, for which the zone of inhibition at 75 µg/mL is 21 mm in experiment [1], 27 mm in experiment [12], 18 mm in experiment [14] and 17 mm in experiment [16]. Besides, the zone of inhibition at 100 µg/mL is greater than 40 mm in experiment [2], 25 mm in [5], 31 mm in experiment [9] and 21 mm in experiment [13]. Moreover, the zone of inhibition at 50 µg/mL worked out at 16 mm in [3], 14 mm in [4], 22 mm in experiment [8] and 13 mm in experiment [15]. Besides, the zone of inhibition at 25 µg/mL was determined as 9 mm in experiment [6], 9 mm in experiment [7], 13 mm in experiment [10] and 11 mm in [11].
As to `Cc1ccc([C@@H]2CN(C)[C@@]3(C(=O)c4cccc5cccc3c45)[C@]23CCc2c([nH]c4ccccc24)C3=O)cc1`, the zone of inhibition at 75 µg/mL in experiment [1] amounted to 23 mm; in [12], 16 mm; in experiment [14] it was 21 mm; in experiment [16] it was 18 mm. The zone of inhibition at 100 µg/mL in [2] came out at 20 mm; in experiment [5] it was 29 mm; in experiment [9], 27 mm; in experiment [13] it was 21 mm. The zone of inhibition at 50 µg/mL was found to be 18 mm in [3], 15 mm in [4], 14 mm in [8] and 14 mm in experiment [15]. For the same compound, the zone of inhibition at 25 µg/mL amounted to 11 mm in experiment [6], 14 mm in experiment [7], 11 mm in experiment [10] and 12 mm in experiment [11].
For the compound `COc1ccc([C@@H]2CN(C)[C@@]3(C(=O)Nc4ccccc43)[C@]23CCc2c([nH]c4ccccc24)C3=O)cc1`, the zone of inhibition at 75 µg/mL in experiment [1] is 17 mm; in experiment [12] it was 18 mm; in [14] it was 18 mm; in experiment [16] it was 16 mm. Further, the zone of inhibition at 100 µg/mL turned out to be 20 mm in [2], 21 mm in [5], 20 mm in [9] and 21 mm in [13]. The zone of inhibition at 50 µg/mL was 14 mm in experiment [3], 14 mm in experiment [4], 13 mm in experiment [8] and 13 mm in experiment [15]. Further, the zone of inhibition at 25 µg/mL in [6] was 9 mm; in experiment [7], 12 mm; in experiment [10], 11 mm; in experiment [11] it was 12 mm.
With `CN1C[C@@H](c2ccc([N+](=O)[O-])cc2)[C@@]2(CCc3c([nH]c4ccccc34)C2=O)C12C(=O)c1ccccc1C2=O`, the zone of inhibition at 75 µg/mL in [1] was determined as 18 mm; in [12], 18 mm; in [14] it was 13 mm; in experiment [16], 18 mm. The zone of inhibition at 100 µg/mL in experiment [2] worked out at 18 mm; in experiment [5] it was 18 mm; in experiment [9], 18 mm; in [13], 21 mm. In addition, the zone of inhibition at 50 µg/mL in experiment [3] amounted to 14 mm; in experiment [4], 11 mm; in experiment [8] it was 17 mm; in [15] it was 13 mm. The zone of inhibition at 25 µg/mL in [6] is 9 mm; in experiment [7], 11 mm; in experiment [10] it was 12 mm; in experiment [11], 9 mm.
`CN1C[C@@H](c2ccccc2)[C@@]2(CCc3c([nH]c4ccccc34)C2=O)[C@]12C(=O)Nc1ccccc12`: the zone of inhibition at 75 µg/mL came out at 16 mm in experiment [1], 20 mm in experiment [12], 13 mm in experiment [14] and 14 mm in experiment [16]. In addition, the zone of inhibition at 100 µg/mL in experiment [2] was found to be 26 mm; in [5] it was 18 mm; in experiment [9] it was 18 mm; in [13] it was 16 mm. In addition, the zone of inhibition at 50 µg/mL came to 13 mm in [3], 11 mm in experiment [4], 16 mm in [8] and 12 mm in experiment [15]. The zone of inhibition at 25 µg/mL in experiment [6] was 9 mm; in experiment [7], 11 mm; in experiment [10] it was 12 mm; in [11] it was 9 mm.
